Converted amounts (≈) assume the structure as drawn. The source made the active and inactive calls. The calls are words filed in the database; no cut-off is given here.
Test system: not listed separately
Experiment: Aqueous solubility of the compound
Type: physicochemical
Settings: aqueous medium
Method in brief: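 Saturated suspension (1–2 mg in 2 mL distilled water) sonicated 30 min at room temperature, centrifuged 1,500 g, 20 °C, 5 min, then filtered through 0.2 μm PTFE. Filtrate quantified by HPLC-UV at 254 nm against standard curves. Three independent experiments, values averaged.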

| Compound | solubility |
| --- | --- |
| COc1ccc(S(=O)(=O)N(Cc2ccc3c(c2)C=CC(C)(C)O3)c2ccccc2)cc1OC | 9 nM (≈ 4.19 ng/mL) |

Molecular target: Histone acetyltransferase p300 (Homo sapiens) (UniProt Q09472)
Experiment: Inhibition of P300 CH1 domain-mediated HIF1 transcriptional activity in human LN229-V6R cells assessed as reduction in luciferase activity at 2.5 to 10 uM incubated for 1 hr under normoxia followed by 24 hrs under hypoxia by reporter gene assay
Type: cell-based
Settings: not given
Method in brief: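 LN229-V6R cells carrying a stably integrated hypoxia/HIF-inducible luciferase reporter were seeded at 3 × 10⁴/well in DMEM with 10% serum and grown 24 h under normoxia. Compound was added at 2.5, 5.0 or 10.0 μM in 1% DMSO. Cells were held 1 h at 37 °C, then 24 h under hypoxia (1% O₂). Luciferase was read in lysates as percent of untreated control, in triplicate.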

Sequence of Histone acetyltransferase p300 (Homo sapiens) (Q09472 whole entry, the tested form may be a part): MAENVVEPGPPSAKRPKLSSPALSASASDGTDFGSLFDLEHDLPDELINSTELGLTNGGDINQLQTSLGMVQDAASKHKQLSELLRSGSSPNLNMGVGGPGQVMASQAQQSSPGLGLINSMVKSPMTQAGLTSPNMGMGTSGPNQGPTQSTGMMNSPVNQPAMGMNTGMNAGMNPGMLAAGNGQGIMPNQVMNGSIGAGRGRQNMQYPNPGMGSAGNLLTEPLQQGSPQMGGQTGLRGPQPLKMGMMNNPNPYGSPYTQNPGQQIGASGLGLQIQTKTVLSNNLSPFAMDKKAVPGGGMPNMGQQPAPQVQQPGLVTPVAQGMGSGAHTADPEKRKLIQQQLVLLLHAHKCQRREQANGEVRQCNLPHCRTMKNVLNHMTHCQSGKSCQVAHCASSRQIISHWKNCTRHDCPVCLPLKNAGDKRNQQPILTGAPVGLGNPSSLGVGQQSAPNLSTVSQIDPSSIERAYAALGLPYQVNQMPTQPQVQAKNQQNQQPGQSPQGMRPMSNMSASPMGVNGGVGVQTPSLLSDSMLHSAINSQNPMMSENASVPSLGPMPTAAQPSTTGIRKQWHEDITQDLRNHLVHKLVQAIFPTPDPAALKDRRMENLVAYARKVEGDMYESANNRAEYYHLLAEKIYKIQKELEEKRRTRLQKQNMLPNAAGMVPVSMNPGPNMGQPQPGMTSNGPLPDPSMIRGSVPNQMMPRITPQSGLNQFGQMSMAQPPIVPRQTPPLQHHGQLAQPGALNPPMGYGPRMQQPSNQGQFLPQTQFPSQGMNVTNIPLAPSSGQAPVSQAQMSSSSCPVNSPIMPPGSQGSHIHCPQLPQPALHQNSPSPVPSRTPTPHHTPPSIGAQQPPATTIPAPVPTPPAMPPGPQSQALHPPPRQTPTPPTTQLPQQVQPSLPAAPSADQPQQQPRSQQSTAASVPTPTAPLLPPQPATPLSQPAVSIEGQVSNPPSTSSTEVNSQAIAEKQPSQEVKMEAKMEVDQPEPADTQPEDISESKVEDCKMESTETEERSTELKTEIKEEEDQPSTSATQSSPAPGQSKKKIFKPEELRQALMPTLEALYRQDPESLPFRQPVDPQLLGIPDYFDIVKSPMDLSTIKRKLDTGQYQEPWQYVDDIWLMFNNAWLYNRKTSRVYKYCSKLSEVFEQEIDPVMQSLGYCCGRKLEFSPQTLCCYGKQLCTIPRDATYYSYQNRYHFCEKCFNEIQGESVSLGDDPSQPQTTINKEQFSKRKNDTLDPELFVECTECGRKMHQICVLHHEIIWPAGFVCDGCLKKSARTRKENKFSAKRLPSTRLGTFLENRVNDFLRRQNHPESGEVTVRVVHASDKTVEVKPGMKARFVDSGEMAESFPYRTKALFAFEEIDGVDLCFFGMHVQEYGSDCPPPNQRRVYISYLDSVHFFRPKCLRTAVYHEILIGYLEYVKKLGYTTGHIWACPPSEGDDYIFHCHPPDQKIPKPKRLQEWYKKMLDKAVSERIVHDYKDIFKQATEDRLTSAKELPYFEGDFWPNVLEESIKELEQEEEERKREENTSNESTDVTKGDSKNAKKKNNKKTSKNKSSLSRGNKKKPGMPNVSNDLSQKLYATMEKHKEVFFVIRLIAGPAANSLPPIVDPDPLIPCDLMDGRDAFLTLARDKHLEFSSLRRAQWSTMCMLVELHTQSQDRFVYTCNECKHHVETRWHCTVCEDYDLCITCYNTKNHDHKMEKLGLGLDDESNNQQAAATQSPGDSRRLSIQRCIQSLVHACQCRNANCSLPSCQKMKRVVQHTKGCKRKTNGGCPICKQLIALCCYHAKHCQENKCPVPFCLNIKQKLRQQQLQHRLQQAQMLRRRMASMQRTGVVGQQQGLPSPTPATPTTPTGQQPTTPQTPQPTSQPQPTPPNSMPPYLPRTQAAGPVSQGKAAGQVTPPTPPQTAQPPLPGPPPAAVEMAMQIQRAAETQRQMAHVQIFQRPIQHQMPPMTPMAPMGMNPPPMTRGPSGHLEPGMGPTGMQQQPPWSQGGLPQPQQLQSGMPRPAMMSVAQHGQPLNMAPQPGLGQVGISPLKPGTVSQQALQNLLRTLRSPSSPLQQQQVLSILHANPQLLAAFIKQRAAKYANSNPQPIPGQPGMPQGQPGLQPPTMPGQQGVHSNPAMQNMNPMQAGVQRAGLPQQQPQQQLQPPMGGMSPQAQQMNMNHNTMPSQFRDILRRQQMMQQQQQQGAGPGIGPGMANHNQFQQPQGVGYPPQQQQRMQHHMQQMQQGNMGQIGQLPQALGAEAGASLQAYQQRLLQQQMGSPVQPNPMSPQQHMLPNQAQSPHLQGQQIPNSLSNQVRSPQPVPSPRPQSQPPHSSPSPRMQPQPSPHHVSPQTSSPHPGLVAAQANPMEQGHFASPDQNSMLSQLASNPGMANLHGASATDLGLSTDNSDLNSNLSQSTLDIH

| Compound | inhibition |
| --- | --- |
| COc1ccc(S(=O)(=O)N(Cc2ccc3c(c2)C=CC(C)(C)O3)c2ccccc2)cc1OC | Active |

Molecular target: Histone acetyltransferase p300 (Homo sapiens) (UniProt Q09472)
Experiment: Inhibition of P300 CH1 domain-mediated HIF1 transcriptional activity in human LN229-V6R cells assessed as reduction in luciferase activity incubated for 1 hr under normoxia followed by 24 hrs under hypoxia by reporter gene assay
Type: cell-based
Settings: not given
Method in brief: (§1)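 LN229-V6R cells carry a stably integrated hypoxia/HIF-inducible luciferase reporter. 3 × 10⁴ cells/well in DMEM with 10% serum, 24 h normoxia. Compound at 2.5, 5.0 or 10.0 μM in 1% DMSO, 1 h at 37 °C, then 24 h at 1% O2. Lysates mixed with luciferase substrate and read by luminometry, expressed as % of untreated control. Triplicates.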

| Compound | inhibition |
| --- | --- |
| CC1(C)C=Cc2cc(CN(CC3CC3)S(=O)(=O)c3ccccn3)ccc2O1 | Dose-dependent effect |
| CC1(C)C=Cc2cc(CN(C3CCC3)S(=O)(=O)c3ccccn3)ccc2O1 | Dose-dependent effect |
| CC(C)CN(Cc1ccc2c(c1)C=CC(C)(C)O2)S(=O)(=O)c1nccn1C | Dose-dependent effect |

Test system: LN-229
Experiment: Inhibition of luciferase activity in human LN229-Lux cells at 2.5 to 10 uM incubated for 1 hr under normoxia followed by 24 hrs under hypoxia by reporter gene assay
Type: functional, cell-based
Settings: not given

| Compound | inhibition |
| --- | --- |
| CC1(C)C=Cc2cc(CN(CC3CC3)S(=O)(=O)c3ccccn3)ccc2O1 | inactive |
| CC1(C)C=Cc2cc(CN(C3CCC3)S(=O)(=O)c3ccccn3)ccc2O1 | inactive |
| CC(C)CN(Cc1ccc2c(c1)C=CC(C)(C)O2)S(=O)(=O)c1nccn1C | inactive |
| COc1ccc(S(=O)(=O)N(Cc2ccc3c(c2)C=CC(C)(C)O3)c2ccccc2)cc1OC | inactive |

Test system: not listed separately
Experiment: 1-Octanol-phosphate buffer distribution coefficient, log P of the compound at pH 7.4 by HPLC analysis
Type: physicochemical
Settings: not given
Method in brief: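 Eluent methanol:water:triethylamine 70:30:0.1 at 2 mL/min, UV 254/280 nm. Calibrated with aniline, benzene, toluene and chlorobenzene plus two shake-flask-measured reference sulfonamides.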

| Compound | logD |
| --- | --- |
| CC1(C)C=Cc2cc(CN(CC3CC3)S(=O)(=O)c3ccccn3)ccc2O1 | 3.1 |
| CC1(C)C=Cc2cc(CN(C3CCC3)S(=O)(=O)c3ccccn3)ccc2O1 | 3 |
| CC(C)CN(Cc1ccc2c(c1)C=CC(C)(C)O2)S(=O)(=O)c1nccn1C | 3.1 |
| COc1ccc(S(=O)(=O)N(Cc2ccc3c(c2)C=CC(C)(C)O3)c2ccccc2)cc1OC | 3.7 |

Test system: not listed separately
Experiment: Aqueous solubility of the compound at pH 7.4 after 90 mins by laser nephelometric analysis
Type: physicochemical
Settings: aqueous medium
Method in brief: (§2)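 DMSO stocks (30 mg/mL) serially diluted, then diluted into phosphate-buffered saline at pH 7.4, 5.0 or 3.0. Final drug concentrations were 1.5–300 μg/mL with 1% DMSO. Incubated 90 min at ambient temperature, and laser nephelometry located the onset of precipitation. An internal control was included.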

| Compound | solubility kinetic at 1.5 h |
| --- | --- |
| COc1ccc(S(=O)(=O)N(Cc2ccc3c(c2)C=CC(C)(C)O3)c2ccccc2)cc1OC | < 15 µg/mL |

Test system: not listed separately
Experiment: Aqueous solubility of the compound at pH 5 after 90 mins by laser nephelometric analysis
Type: physicochemical
Settings: aqueous medium
Method in brief: as §2

| Compound | solubility kinetic at 1.5 h |
| --- | --- |
| COc1ccc(S(=O)(=O)N(Cc2ccc3c(c2)C=CC(C)(C)O3)c2ccccc2)cc1OC | < 15 µg/mL |

Test system: not listed separately
Experiment: Aqueous solubility of the compound at pH 3 after 90 mins by laser nephelometric analysis
Type: physicochemical
Settings: aqueous medium
Method in brief: as §2

| Compound | solubility kinetic at 1.5 h |
| --- | --- |
| COc1ccc(S(=O)(=O)N(Cc2ccc3c(c2)C=CC(C)(C)O3)c2ccccc2)cc1OC | < 15 µg/mL |

Test system: Liver
Experiment: Half life in mouse liver homogenate by HPLC analysis at pH 7.4
Type: ADME, tissue-based
Settings: in vitro
Method in brief: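 Mouse liver homogenate in PBS pH 7.4 (1:2 w/v) incubated with 20 μM compound at 37 °C with shaking. Timed samples extracted with acetonitrile and analysed by C8 HPLC-PDA with 2 μM α-naphthoflavone internal standard, linear range 1-50 μM. Triplicates.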

| Compound | t1/2 |
| --- | --- |
| CC1(C)C=Cc2cc(CN(CC3CC3)S(=O)(=O)c3ccccn3)ccc2O1 | 13 h |
| COc1ccc(S(=O)(=O)N(Cc2ccc3c(c2)C=CC(C)(C)O3)c2ccccc2)cc1OC | 11 h |

Molecular target: Histone acetyltransferase p300 (Homo sapiens) (UniProt Q09472)
Experiment: Inhibition of P300 CH1 domain-mediated HIF1 transcriptional activity in human LN229-V6R cells assessed as remaining activity at 2.5 uM incubated for 1 hr under normoxia followed by 24 hrs under hypoxia by luciferase reporter gene assay
Type: cell-based
Settings: not given
Method in brief: as §1

| Compound | Activity |
| --- | --- |
| CC1(C)C=Cc2cc(CN(CC3CC3)S(=O)(=O)c3ccccn3)ccc2O1 | 49% |
| CC1(C)C=Cc2cc(CN(C3CCC3)S(=O)(=O)c3ccccn3)ccc2O1 | 53% |
| CC(C)CN(Cc1ccc2c(c1)C=CC(C)(C)O2)S(=O)(=O)c1nccn1C | 74% |
| COc1ccc(S(=O)(=O)N(Cc2ccc3c(c2)C=CC(C)(C)O3)c2ccccc2)cc1OC | 28% |

Test system: not listed separately
Experiment: Drug metabolism in mouse plasma after 24 hrs by HPLC analysis
Type: ADME, cell-free
Settings: read-out: Drug metabolism
Method in brief: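 Compound at 20 μM incubated in fresh mouse plasma at 37 °C with shaking for 24 h. Samples extracted with acetonitrile, dried and reconstituted. Quantified by C8 reverse-phase HPLC with photodiode-array detection, 2 μM α-naphthoflavone internal standard, standard curves 1-50 μM. Triplicates.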

| Compound | metabolised at 24 h |
| --- | --- |
| CC1(C)C=Cc2cc(CN(CC3CC3)S(=O)(=O)c3ccccn3)ccc2O1 | < 1% |
| COc1ccc(S(=O)(=O)N(Cc2ccc3c(c2)C=CC(C)(C)O3)c2ccccc2)cc1OC | < 1% |

Reference: ChEMBL document CHEMBL2163270, “Design and in vitro activities of N-alkyl-N-[(8-R-2,2-dimethyl-2H-chromen-6-yl)methyl]heteroarylsulfonamides, novel, small-molecule hypoxia inducible factor-1 pathway inhibitors and anticancer agents” (J Med Chem, 2012)
